{"data": "Results pooled from the literature", "ESR1": "Estrogen receptor (ESR1, Homo sapiens, UniProt P03372)", "M-phase phosphoprotein 8 chromodomain": "M-phase phosphoprotein 8, chromodomain (Homo sapiens, UniProt Q99549)", "AChE": "AChE (Phlebotomus papatasi, UniProt M1F887)", "note": "Protocols differ between the studies behind these lines."}
{"Compound": "Oc1ccc(-c2cc(Cl)ccc2Cl)c(Cl)c1", "target": "ESR1", "effect on": "reporter gene", "mode": "agonist", "technique": "luciferase", "endpoint": "EC50", "value": "0.2 µM"}
{"Compound": "O=c1c2ccccc2[se]n1-c1ccccc1", "target": "Leucine-rich repeat serine/threonine-protein kinase 2 (LRRK2, Homo sapiens, UniProt Q5S007, G2019S)", "effect on": "enzyme activity", "mode": "inhibitor", "technique": "radiometric", "endpoint": "IC50", "value": "1.86 µM"}
{"Compound": "Oc1ccc(-c2ccc(Cl)cc2)c(Cl)c1", "target": "ESR1", "effect on": "reporter gene", "mode": "agonist", "technique": "luciferase", "endpoint": "EC50", "value": "0.1 µM"}
{"Compound": "CCN(CCCC[C@H](NC(=O)[C@H](Cc1ccc(OC)c(OC)c1)NC(=O)[C@H](C)NC(=O)[C@H](Cc1ccccc1)NC(=O)c1cccnc1)C(=O)N[C@@H](CO)C(N)=O)C(C)C", "target": "M-phase phosphoprotein 8 chromodomain", "effect on": "cell-free assay", "technique": "TR-FRET", "endpoint": "IC50", "value": "1.9 µM"}
{"Compound": "COc1cc2c3cc1Oc1cc(ccc1O)C[C@@H]1c4c(cc(OC)c(O)c4Oc4ccc(cc4)C[C@@H]3N(C)CC2)CC[N+]1(C)C", "target": "AChE", "effect on": "enzyme activity", "mode": "inhibitor", "endpoint": "IC50", "value": "38.9 µM"}
{"Compound": "CCN(CCCC[C@H](NC(=O)[C@H](CC(C)C)NC(=O)[C@H](C)NC(=O)[C@H](Cc1ccco1)NC(=O)c1cccnc1)C(=O)N[C@@H](CO)C(N)=O)C(C)C", "target": "M-phase phosphoprotein 8 chromodomain", "effect on": "cell-free assay", "technique": "TR-FRET", "endpoint": "IC50", "value": "11 µM"}
{"Compound": "Oc1ccc(-c2cccc(Cl)c2)cc1Cl", "target": "ESR1", "effect on": "reporter gene", "mode": "agonist", "technique": "luciferase", "endpoint": "EC50", "value": "8.2 µM"}
{"Compound": "O=C1C[C@@H](c2ccc(O)cc2)Oc2cc(O)ccc21", "target": "ESR1", "effect on": "reporter gene", "mode": "agonist", "technique": "luciferase", "endpoint": "EC50", "value": "0.681 µM"}
{"Compound": "CC[N+](C)(C)c1cccc(O)c1", "target": "AChE", "effect on": "enzyme activity", "mode": "inhibitor", "endpoint": "IC50", "value": "1.18 µM"}
{"Compound": "O=C(CCCc1ccccc1)OC(CCN1CCN(CCCN(c2ccc(F)cc2)c2ccc(F)cc2)CC1)c1ccccc1 (centres unmarked)", "target": "Norepinephrine transporter (Slc6a2, Rattus norvegicus, UniProt Q9WTR4)", "effect on": "ligand displacement", "technique": "radioligand", "endpoint": "Ki", "value": "> 10 µM"}
{"Compound": "CCN(CCCC[C@H](NC(=O)[C@H](CC(C)C)NC(=O)[C@H](C)NC(=O)[C@H](Cc1ccccc1)NC(=O)c1ccncc1)C(=O)N[C@@H](CO)C(N)=O)C(C)C", "target": "M-phase phosphoprotein 8 chromodomain", "effect on": "cell-free assay", "technique": "TR-FRET", "endpoint": "IC50", "value": "0.99 µM"}
{"Compound": "CCCC[C@@H](NC(=O)[C@@H](N)Cc1c(C)cc(O)cc1C)C(=O)NCC(=O)N[C@@H](Cc1ccc(F)cc1)C(=O)N(C)CCC[C@@]1(c2ccc(F)cc2)OCc2cc(C#N)ccc21", "target": "Alpha-2C adrenergic receptor (ADRA2C, Homo sapiens, UniProt P18825)", "effect on": "ligand displacement", "technique": "radioligand", "endpoint": "Ki", "value": "0.28 µM"}
{"Compound": "C[C@H]1CCC[C@H](O)CCCCCc2cc(O)cc(O)c2C(=O)O1", "target": "ESR1", "effect on": "reporter gene", "mode": "agonist", "technique": "luciferase", "endpoint": "EC50", "value": "0.000134 µM"}
{"Compound": "CCN(CCCC[C@H](NC(=O)[C@H](CC(C)C)NC(=O)[C@H](C)NC(=O)[C@H](Cc1cccnc1)NC(=O)c1cccnc1)C(=O)N[C@@H](CO)C(N)=O)C(C)C", "target": "M-phase phosphoprotein 8 chromodomain", "effect on": "cell-free assay", "technique": "TR-FRET", "endpoint": "IC50", "value": "1.8 µM"}
